Measured values: ChEMBL document CHEMBL3124917, “Design, synthesis, and biological evaluation of deuterated C-aryl glycoside as a potent and long-acting renal sodium-dependent glucose cotransporter 2 inhibitor for the treatment of type 2 diabetes” (J Med Chem, 2014)

Legend:
Canis familiaris [1] = test: Antidiabetic activity in Beagle dog assessed as urinary glucose excretion at 0.03 mg/kg, po administered 1 hr prior to glucose challenge measured after 1 to 8 hrs relative to dapagliflozin; assay type: functional, Canis lupus familiaris, Urine
How it was run: (§1)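 Overnight-fasted beagle dogs, n = 3 per group, given 0.03 mg/kg orally by gavage in 10% PEG400; vehicle controls received 10% PEG400. Oral glucose (2 g/kg, 5 mL/kg) given 1 h post-dose. Urine collected in metabolic cages at 0–8 and 8–24 h, glucose read on a biochemistry analyzer. Expressed as % of reference positive control; mean ± SD.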

Canis familiaris [2] = test: Antidiabetic activity in Beagle dog assessed as urinary glucose excretion at 0.03 mg/kg, po administered 1 hr prior to glucose challenge measured after 8 to 24 hrs relative to dapagliflozin; assay type: functional, Canis lupus familiaris, Urine
How it was run: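 Overnight-fasted beagle dogs, n = 3 per group, given 0.03 mg/kg orally by gavage in 10% PEG400; vehicle controls received 10% PEG400. Oral glucose (2 g/kg, 5 mL/kg) given 1 h post-dose. Expressed as % of reference positive control; mean ± SD.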

Rattus norvegicus [3] = test: Antidiabetic activity in Sprague-Dawley rat assessed as urinary glucose excretion at 1 mg/kg, po administered 1 hr prior to glucose challenge measured after 1 to 24 hrs relative to dapagliflozin; assay type: functional, Urine
How it was run: (§2)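 Overnight-fasted Sprague-Dawley rats, n = 3 per group, dosed 1 mg/kg by oral gavage in 30% PEG400; controls received vehicle. Oral glucose (2 g/kg, 10 mL/kg) given 1 h post-dose. Urine collected in metabolic cages at 0–4 and 4–24 h, glucose measured on a biochemistry analyzer. Expressed as % of reference positive control; mean ± SD.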

[4] = AUC (0 to infinity) in Sprague-Dawley rat at 3 mg/kg, po by LC-MS/MS analysis; assay type: ADME, organism-based; design: time infinity, dose 3 mg/kg, route oral; details: plasma
How it was run: (§3)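 Male Sprague-Dawley rats, n = 4 per group, overnight-fasted. Oral gavage of 3 or 1 mg/kg in 30% PEG400; i.v. arm at 1 mg/kg. Orbital plexus blood taken under ether at 0.083–24 h; plasma deproteinized and assayed by LC-MS/MS. Noncompartmental parameters derived; mean ± SD reported.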

Rattus norvegicus [5] = test: Antidiabetic activity in Sprague-Dawley rat assessed as urinary glucose excretion at 1 mg/kg, po administered 1 hr prior to glucose challenge measured after 4 to 24 hrs relative to dapagliflozin; assay type: functional, Urine; how it was run: as §2
Rattus norvegicus [6] = test: Antidiabetic activity in Sprague-Dawley rat assessed as urinary glucose excretion at 1 mg/kg, po administered 1 hr prior to glucose challenge measured after 1 to 4 hrs relative to dapagliflozin; assay type: functional, Urine; how it was run: as §2
Canis familiaris [7] = test: Antidiabetic activity in Beagle dog assessed as urinary glucose excretion at 0.03 mg/kg, po administered 1 hr prior to glucose challenge measured after 1 to 24 hrs relative to dapagliflozin; assay type: functional, Canis lupus familiaris, Urine; how it was run: as §1
[8] = Cmax in Sprague-Dawley rat at 1 mg/kg, po by LC-MS/MS analysis; assay type: ADME, organism-based; design: dose 1 mg/kg, route oral; details: in vivo; how it was run: as §3
Rattus norvegicus [9] = test: Antidiabetic activity in Sprague-Dawley rat assessed as reduction in blood glucose AUC at 1 mg/kg, po administered 1 hr prior to glucose challenge measured after 60 to 120 mins by oral glucose tolerance test relative to control; assay type: functional; design: scale not given: the % may be the effect or the level left
How it was run: (§4)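 Overnight-fasted male Sprague-Dawley rats, n = 5 per group, dosed orally at 0.1, 0.3, 1, 3 or 10 mg/kg in 30% PEG400 1 h before oral glucose challenge (20%, 2 g/kg). Blood glucose measured by glucometer from −60 to 120 min.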

Rattus norvegicus [10] = test: Antidiabetic activity in Sprague-Dawley rat assessed as reduction in blood glucose AUC at 0.1 mg/kg, po administered 1 hr prior to glucose challenge measured after 60 to 120 mins by oral glucose tolerance test relative to control; assay type: functional; design: scale not given: the % may be the effect or the level left; how it was run: as §4
[11] = biological target: T1, Sodium/glucose cotransporter 1 (Homo sapiens, UniProt P13866); test: Inhibition of full length human SGLT1 assessed as methyl-alpha-D-[U-14C]glucopyranoside uptake after 2 hrs by cell-based topcount scintillation counting analysis
T1 sequence (P13866 whole entry): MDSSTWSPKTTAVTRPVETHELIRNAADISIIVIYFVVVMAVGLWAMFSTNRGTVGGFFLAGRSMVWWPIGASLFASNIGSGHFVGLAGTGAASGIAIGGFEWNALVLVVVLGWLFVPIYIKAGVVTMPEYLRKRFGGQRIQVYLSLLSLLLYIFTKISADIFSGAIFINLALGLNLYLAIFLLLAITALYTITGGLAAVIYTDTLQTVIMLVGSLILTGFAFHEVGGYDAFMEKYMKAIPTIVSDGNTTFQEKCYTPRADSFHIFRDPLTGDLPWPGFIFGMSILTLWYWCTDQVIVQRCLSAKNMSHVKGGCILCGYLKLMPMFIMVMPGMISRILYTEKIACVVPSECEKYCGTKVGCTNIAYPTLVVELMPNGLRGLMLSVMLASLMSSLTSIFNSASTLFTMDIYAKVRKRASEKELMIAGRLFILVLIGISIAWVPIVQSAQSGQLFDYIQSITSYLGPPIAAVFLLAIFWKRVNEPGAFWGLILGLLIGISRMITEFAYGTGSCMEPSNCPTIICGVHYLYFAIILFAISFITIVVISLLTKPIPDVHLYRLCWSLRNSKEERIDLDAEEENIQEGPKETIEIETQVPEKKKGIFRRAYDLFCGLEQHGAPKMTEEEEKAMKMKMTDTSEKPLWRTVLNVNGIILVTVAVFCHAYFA

[12] = Half life in Sprague-Dawley rat at 1 mg/kg, iv by LC-MS/MS analysis; assay type: ADME, organism-based; design: dose 1 mg/kg, route intravenous; details: in vivo; how it was run: as §3
[13] = Oral bioavailability in Sprague-Dawley rat at 1 mg/kg by LC-MS/MS analysis; assay type: ADME, organism-based; details: in vivo; how it was run: as §3
[14] = Tmax in Sprague-Dawley rat at 1 mg/kg, po by LC-MS/MS analysis; assay type: ADME, organism-based; design: dose 1 mg/kg, route oral; details: in vivo; how it was run: as §3
Rattus norvegicus [15] = test: Antidiabetic activity in Sprague-Dawley rat assessed as reduction in blood glucose AUC at 0.3 mg/kg, po administered 1 hr prior to glucose challenge measured after 60 to 120 mins by oral glucose tolerance test relative to control; assay type: functional; design: scale not given: the % may be the effect or the level left; how it was run: as §4
[16] = Clearance in Sprague-Dawley rat at 1 mg/kg, iv by LC-MS/MS analysis; assay type: ADME, organism-based; design: dose 1 mg/kg, route intravenous; details: in vivo; how it was run: as §3
[17] = Drug metabolism in Sprague-Dawley rat assessed as compound remaining at 50 mg/kg, po after 5 days by HPLC analysis; assay type: ADME, organism-based; design: dose 50 mg/kg, route oral; details: in vivo, read-out: Drug metabolism
Rattus norvegicus [18] = test: Antidiabetic activity in Sprague-Dawley rat assessed as reduction in blood glucose AUC at 3 mg/kg, po administered 1 hr prior to glucose challenge measured after 60 to 120 mins by oral glucose tolerance test relative to control; assay type: functional; design: scale not given: the % may be the effect or the level left; how it was run: as §4
Rattus norvegicus [19] = test: Antidiabetic activity in Sprague-Dawley rat assessed as reduction in blood glucose AUC at 10 mg/kg, po administered 1 hr prior to glucose challenge measured after 60 to 120 mins by oral glucose tolerance test relative to control; assay type: functional; design: scale not given: the % may be the effect or the level left; how it was run: as §4
[20] = Half life in Sprague-Dawley rat at 1 mg/kg, po by LC-MS/MS analysis; assay type: ADME, organism-based; design: dose 1 mg/kg, route oral; details: in vivo; how it was run: as §3
[21] = biological target: T2, Sodium/glucose cotransporter 2 (Homo sapiens, UniProt P31639); test: Inhibition of full length human SGLT2 assessed as methyl-alpha-D-[U-14C]glucopyranoside uptake after 1.5 hrs by cell-based topcount scintillation counting analysis
T2 sequence (P31639 whole entry): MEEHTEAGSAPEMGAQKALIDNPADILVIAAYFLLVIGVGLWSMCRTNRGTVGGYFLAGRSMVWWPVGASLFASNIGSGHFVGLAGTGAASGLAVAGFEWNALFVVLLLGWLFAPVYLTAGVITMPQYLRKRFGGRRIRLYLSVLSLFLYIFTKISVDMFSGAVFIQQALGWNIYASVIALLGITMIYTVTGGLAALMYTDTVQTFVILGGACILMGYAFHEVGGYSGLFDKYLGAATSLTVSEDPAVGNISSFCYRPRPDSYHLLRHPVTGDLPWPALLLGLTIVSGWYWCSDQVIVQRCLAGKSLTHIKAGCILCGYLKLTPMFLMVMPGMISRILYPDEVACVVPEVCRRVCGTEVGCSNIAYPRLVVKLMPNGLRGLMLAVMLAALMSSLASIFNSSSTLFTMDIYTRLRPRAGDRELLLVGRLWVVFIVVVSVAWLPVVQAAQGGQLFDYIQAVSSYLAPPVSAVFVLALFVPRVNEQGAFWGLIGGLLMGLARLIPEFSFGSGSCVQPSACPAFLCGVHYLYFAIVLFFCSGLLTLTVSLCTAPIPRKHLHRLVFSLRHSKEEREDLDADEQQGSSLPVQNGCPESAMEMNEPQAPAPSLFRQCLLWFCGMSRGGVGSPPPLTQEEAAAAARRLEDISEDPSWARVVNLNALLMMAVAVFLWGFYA

[22] = AUC (0 to infinity) in Sprague-Dawley rat at 1 mg/kg, po by LC-MS/MS analysis; assay type: ADME, organism-based; design: time infinity, dose 1 mg/kg, route oral; details: plasma; how it was run: as §3
[23] = AUC (0 to infinity) in Sprague-Dawley rat at 1 mg/kg, iv by LC-MS/MS analysis; assay type: ADME, organism-based; design: time infinity, dose 1 mg/kg, route intravenous; details: plasma; how it was run: as §3

[2H]C([2H])(c1ccc(OCC)cc1)c1cc([C@@H]2O[C@H](CO)[C@@H](O)[C@H](O)[C@H]2O)ccc1Cl
Activity (Canis familiaris [1]): 3400 mg | Activity (Canis familiaris [2]): 6830 mg | Activity (Rattus norvegicus [3]): 2220 mg | AUC(0-inf) [4]: 16100 ng·h/mL | Activity (Rattus norvegicus [5]): 2060 mg | Activity (Rattus norvegicus [6]): 168 mg | Activity (Canis familiaris [7]): 10200 mg

[2H]C([2H])(c1ccc(OC([2H])([2H])C([2H])([2H])[2H])cc1)c1cc([C@@H]2O[C@H](CO)[C@@H](O)[C@H](O)[C@H]2O)ccc1Cl
Activity (Canis familiaris [1]): 4360 mg | Activity (Canis familiaris [2]): 11000 mg | Activity (Rattus norvegicus [3]): 2080 mg | AUC(0-inf) [4]: 22400 ng·h/mL | Activity (Rattus norvegicus [5]): 1940 mg | Activity (Rattus norvegicus [6]): 137 mg | Activity (Canis familiaris [7]): 15400 mg

[2H]C([2H])([2H])Oc1ccc(Cc2cc([C@@H]3O[C@H](CO)[C@@H](O)[C@H](O)[C@H]3O)ccc2Cl)cc1
Cmax [8]: 257 ng/mL | Activity (Rattus norvegicus [9]): 26.7% | Activity (Canis familiaris [1]): 3480 mg | Activity (Canis familiaris [2]): 11200 mg | Activity (Rattus norvegicus [10]): 18.6% | IC50 [11]: 900 nM | Activity (Rattus norvegicus [3]): 2230 mg | AUC(0-inf) [4]: 7000 ng·h/mL | half-life [12]: 2.69 h | bioavailability [13]: 76.3% | Tmax [14]: 1.56 h | Activity (Rattus norvegicus [15]): 20.7% | clearance [16]: 12.7 mL/min/kg | remaining at 120 h [17]: 87% | Activity (Rattus norvegicus [5]): 1980 mg | Activity (Rattus norvegicus [6]): 251 mg | Activity (Rattus norvegicus [18]): 21.6% | Activity (Rattus norvegicus [19]): 5% | half-life [20]: 3.5 h | IC50 [21]: 2.5 nM | AUC(0-inf) [22]: 1020 ng·h/mL | AUC(0-inf) [23]: 1330 ng·h/mL | Activity (Canis familiaris [7]): 14700 mg

COc1ccc(Cc2cc([C@@H]3O[C@H](CO)[C@@H](O)[C@H](O)[C@H]3O)ccc2Cl)cc1
Cmax [8]: 165 ng/mL | Activity (Canis familiaris [1]): 3620 mg | Activity (Canis familiaris [2]): 10900 mg | Activity (Rattus norvegicus [3]): 1890 mg | AUC(0-inf) [4]: 5350 ng·h/mL | half-life [12]: 2.09 h | bioavailability [13]: 77% | Tmax [14]: 1.75 h | clearance [16]: 14 mL/min/kg | remaining at 120 h [17]: 73% | Activity (Rattus norvegicus [5]): 1660 mg | Activity (Rattus norvegicus [6]): 233 mg | half-life [20]: 3.23 h | AUC(0-inf) [22]: 943 ng·h/mL | AUC(0-inf) [23]: 1220 ng·h/mL | Activity (Canis familiaris [7]): 14500 mg

CCOc1ccc(Cc2cc([C@@H]3O[C@H](CO)[C@@H](O)[C@H](O)[C@H]3O)ccc2Cl)cc1 [DAPAGLIFLOZIN]
AUC(0-inf) [4]: 11700 ng·h/mL | remaining at 120 h [17]: 43%
